Data published in ChEMBL document CHEMBL4680181, “Identification of a 2,4-diaminopyrimidine scaffold targeting Trypanosoma brucei pteridine reductase 1 from the LIBRA compound library screening campaign” (Eur J Med Chem, 2020).
pIC50, pKi: −log10 of the molar value. Calls of active or inactive are those of the source. The calls are words filed in the database; no cut-off is given here.

Assays:
[1] = Inhibition of Trypanosoma brucei PTR1 using H2B as substrate preincubated for 10 mins followed by NADPH addition and measured up to 50 mins relative to control; conditions: for pKi: read-out: Ki
Method in brief: (§1)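 Purified recombinant LmPTR1 or TbPTR1 in a coupled enzyme assay. Nine-point dose response from 0.5 to 100 μM. IC50, pIC50 and Hill slope from a 4-parameter logistic fit. Ki derived by the competitive model Ki = IC50/((S/Km)+1).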

[2] = molecular target: T1, Pteridine reductase 1 (Leishmania major, UniProt Q01782); experiment: Inhibition of Leishmania major PTR1 using H2B as substrate preincubated for 10 mins followed by NADPH addition and measured up to 50 mins relative to control; method in brief: as §1
T1 sequence (Q01782 whole entry): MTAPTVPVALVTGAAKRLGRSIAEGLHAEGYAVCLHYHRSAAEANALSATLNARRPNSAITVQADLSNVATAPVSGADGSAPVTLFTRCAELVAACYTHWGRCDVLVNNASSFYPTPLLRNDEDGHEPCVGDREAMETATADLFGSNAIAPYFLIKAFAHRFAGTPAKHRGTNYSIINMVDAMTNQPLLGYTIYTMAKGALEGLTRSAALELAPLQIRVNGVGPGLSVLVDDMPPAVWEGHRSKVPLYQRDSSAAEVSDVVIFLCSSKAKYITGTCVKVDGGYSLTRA

[3] = tested on: Trypanosoma brucei brucei; experiment: Antitrypanosomal activity against bloodstream form of trypanosoma brucei brucei 427 assessed as reduction in parasitic growth after 72 hrs by resazurin staining based fluorescence assay; type: functional, organism-based; conditions: for pIC50: Trypanosoma brucei, 427, 72 h, read-out: IC50
Method in brief: (§2)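 T. brucei bloodstream forms in a modified resazurin-based growth assay. EC50 (concentration inhibiting growth by 50%) obtained by nonlinear regression. Combination wells contained 4 μM MTX (methotrexate); single-agent MTX was run at 4 μM. Single-concentration tests used 10, 1 or 0.1 μM of test compound.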

[4] = tested on: Trypanosoma brucei brucei; experiment: Antitrypanosomal activity against bloodstream form of trypanosoma brucei brucei 427 assessed as inhibition of parasitic growth at 10 uM after 72 hrs in presence of MTX by resazurin staining based fluorescence assay relative to control; type: functional; conditions: for inhibition of growth at 10 µM: read-out: GI; method in brief: as §2
[5] = tested on: Trypanosoma brucei brucei; experiment: Antitrypanosomal activity against bloodstream form of trypanosoma brucei brucei 427 assessed as inhibition of parasitic growth at 10 uM after 72 hrs by resazurin staining based fluorescence assay relative to control; type: functional; method in brief: as §2
[6] = tested on: Trypanosoma brucei brucei; experiment: Antitrypanosomal activity against bloodstream form of trypanosoma brucei brucei 427 assessed as potentiation index at 10 uM after 72 hrs in presence of MTX by resazurin staining based fluorescence assay; type: functional
Method in brief: (§3)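 Synergy index taken as the activity of test compound plus 4 μM MTX, divided by the summed activities of test compound alone and 4 μM MTX alone. Resazurin-based assay on T. brucei bloodstream forms.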

[7] = tested on: Trypanosoma brucei; experiment: Inhibition of Trypanosoma brucei PTR1 at 50 uM using H2B as substrate preincubated for 10 mins followed by NADPH addition and measured up to 50 mins relative to control; conditions: time min <=60
[8] = Selectivity ratio Ki for inhibition of inhibition of Leishmania major PTR1 to Ki for inhibition of Trypanosoma brucei PTR1
Method in brief: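 Ki values for LmPTR1 and TbPTR1, each calculated from the coupled-assay IC50 with the competitive model Ki = IC50/((S/Km)+1).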

[9] = tested on: Trypanosoma brucei brucei; experiment: Antitrypanosomal activity against bloodstream form of trypanosoma brucei brucei 427 assessed as inhibition of parasitic growth at 0.1 uM after 72 hrs in presence of MTX by resazurin staining based fluorescence assay relative to control; type: functional; conditions: read-out: GI; method in brief: as §2
[10] = tested on: Trypanosoma brucei brucei; experiment: Antitrypanosomal activity against bloodstream form of trypanosoma brucei brucei 427 assessed as inhibition of parasitic growth at 0.1 uM after 72 hrs by resazurin staining based fluorescence assay relative to control; type: functional, organism-based; method in brief: as §2
[11] = tested on: Trypanosoma brucei brucei; experiment: Antitrypanosomal activity against bloodstream form of trypanosoma brucei brucei 427 assessed as potentiation index at 0.1 uM after 72 hrs in presence of MTX by resazurin staining based fluorescence assay; type: functional; method in brief: as §3
[12] = tested on: Trypanosoma brucei brucei; experiment: Antitrypanosomal activity against bloodstream form of trypanosoma brucei brucei 427 assessed as inhibition of parasitic growth at 1 uM after 72 hrs in presence of MTX by resazurin staining based fluorescence assay relative to control; type: functional; conditions: read-out: GI; method in brief: as §2
[13] = tested on: Trypanosoma brucei brucei; experiment: Antitrypanosomal activity against bloodstream form of trypanosoma brucei brucei 427 assessed as inhibition of parasitic growth at 1 uM after 72 hrs by resazurin staining based fluorescence assay relative to control; type: functional, organism-based; method in brief: as §2
[14] = tested on: Trypanosoma brucei brucei; experiment: Antitrypanosomal activity against bloodstream form of trypanosoma brucei brucei 427 assessed as potentiation index at 1 uM after 72 hrs in presence of MTX by resazurin staining based fluorescence assay; type: functional; method in brief: as §3
[15] = Cytotoxicity against human A549 cells assessed as reduction in cell viability by Cell Titer-Glo assay; type: cell-based
Method in brief: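 A549 cells from DSMZ, grown in DMEM with 10% v/v FCS, 100 μg/mL streptomycin and 100 U/mL penicillin G. Viability read by CellTiter-Glo luminescence of cellular ATP, which scales with cell number. GI50 reported.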

[16] = Cytotoxicity against human THP-1 cells assessed as reduction in cell viability by MTT assay; type: cell-based
[17] = tested on: Trypanosoma brucei brucei; experiment: Antitrypanosomal activity against bloodstream form of trypanosoma brucei brucei 427 assessed as inhibition of parasitic growth at 4 uM after 72 hrs in presence of MTX by resazurin staining based fluorescence assay relative to control; type: functional; conditions: read-out: GI; method in brief: as §2
[18] = molecular target: hERG (KCNH2) (Homo sapiens, UniProt Q12809); experiment: Inhibition of human ERG at 10 uM by fluorescence polarization assay relative to control
Sequence of hERG (KCNH2) (Q12809 whole entry): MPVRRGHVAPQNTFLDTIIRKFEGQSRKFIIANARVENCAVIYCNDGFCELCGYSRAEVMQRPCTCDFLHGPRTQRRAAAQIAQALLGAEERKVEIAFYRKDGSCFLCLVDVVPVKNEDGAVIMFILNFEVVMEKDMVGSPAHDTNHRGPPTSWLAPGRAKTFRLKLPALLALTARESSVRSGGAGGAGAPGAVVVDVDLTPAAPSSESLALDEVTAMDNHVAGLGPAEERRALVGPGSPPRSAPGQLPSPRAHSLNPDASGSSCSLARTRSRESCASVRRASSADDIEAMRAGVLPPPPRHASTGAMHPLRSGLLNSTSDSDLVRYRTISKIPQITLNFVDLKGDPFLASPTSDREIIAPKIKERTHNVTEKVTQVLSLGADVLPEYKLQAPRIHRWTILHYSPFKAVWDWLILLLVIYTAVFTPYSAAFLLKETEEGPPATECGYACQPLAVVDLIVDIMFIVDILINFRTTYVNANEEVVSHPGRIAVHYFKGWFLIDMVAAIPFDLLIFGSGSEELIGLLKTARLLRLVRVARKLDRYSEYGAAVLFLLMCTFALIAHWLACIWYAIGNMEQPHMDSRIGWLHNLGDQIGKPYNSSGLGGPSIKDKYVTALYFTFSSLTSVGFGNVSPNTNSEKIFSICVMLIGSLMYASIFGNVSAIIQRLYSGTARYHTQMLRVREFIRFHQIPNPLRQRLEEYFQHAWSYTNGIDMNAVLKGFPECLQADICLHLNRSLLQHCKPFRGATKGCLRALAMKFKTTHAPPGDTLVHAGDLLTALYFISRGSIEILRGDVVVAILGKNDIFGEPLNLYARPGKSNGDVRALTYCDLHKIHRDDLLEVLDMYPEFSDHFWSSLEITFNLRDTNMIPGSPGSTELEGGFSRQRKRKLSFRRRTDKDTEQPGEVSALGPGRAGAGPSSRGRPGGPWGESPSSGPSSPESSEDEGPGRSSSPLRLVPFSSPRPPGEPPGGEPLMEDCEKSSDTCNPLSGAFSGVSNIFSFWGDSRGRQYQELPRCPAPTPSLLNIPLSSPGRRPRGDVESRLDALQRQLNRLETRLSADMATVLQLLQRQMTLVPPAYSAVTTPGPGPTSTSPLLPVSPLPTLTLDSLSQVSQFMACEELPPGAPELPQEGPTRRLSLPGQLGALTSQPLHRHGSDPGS
Method in brief: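 hERG inhibition measured by fluorescence polarization (Predictor hERG assay), with compound at 10 μM.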

[19] = molecular target: CYP2D6 (Homo sapiens, UniProt P10635); experiment: Inhibition of CYP2D6 (unknown origin) at 10 uM by P450-Glo assay relative to control; type: ADME
Sequence of CYP2D6 (P10635 whole entry): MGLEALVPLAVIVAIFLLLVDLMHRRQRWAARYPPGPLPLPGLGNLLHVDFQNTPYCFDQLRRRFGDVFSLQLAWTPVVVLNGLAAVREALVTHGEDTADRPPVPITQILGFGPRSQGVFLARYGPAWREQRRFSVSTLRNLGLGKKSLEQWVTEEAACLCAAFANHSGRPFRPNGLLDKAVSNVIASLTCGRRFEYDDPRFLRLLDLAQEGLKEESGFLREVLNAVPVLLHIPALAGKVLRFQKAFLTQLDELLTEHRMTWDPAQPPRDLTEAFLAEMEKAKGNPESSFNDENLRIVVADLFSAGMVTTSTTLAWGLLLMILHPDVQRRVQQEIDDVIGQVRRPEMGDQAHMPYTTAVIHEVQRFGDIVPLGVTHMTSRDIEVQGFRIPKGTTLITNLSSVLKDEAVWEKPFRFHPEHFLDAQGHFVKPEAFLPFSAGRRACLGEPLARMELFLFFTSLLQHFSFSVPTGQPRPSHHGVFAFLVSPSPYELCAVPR
Method in brief: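 CYP2D6 inhibition measured in the P450-Glo luminescent platform, with compound at 10 μM.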

Compound	pKi [1]	pKi [2]	IC50 [3]	inhibition of growth at 10 µM [4]	growth inhibition (GI) [5]	Activity_index [6]	inhibition [7]	pIC50 [3]	inhibition of growth at 0.1 µM [9]	growth inhibition (GI) [10]	Activity_index [11]	further results
COc1ccc(COc2cc(N)nc(N)n2)cc1	6.10	< 4.00	Not Active	42%	inactive	2.2						
COc1ccccc1CNCc1ccc(CNCCCCCCCCCCCCNCc2ccc(CNCc3ccccc3OC)cc2)cc1	6.70	4.43					> 85%	6.57	46%	inactive	1.1	Ratio Ki [8]: 186
Nc1cc(NCc2ccc(-c3ccccc3)cc2)nc(N)n1	6.70	4.82						5.43				inhibition of growth at 1 µM [12]: 49%; inhibition of growth at 10 µM ([5]; read-out: GI): > 80%; growth inhibition (GI) [13]: Active; Activity_index [14]: 2.3; GI50 [15]: 28.6 µM; CC50 [16]: < 25 µM
CN(Cc1cnc2nc(N)nc(N)c2n1)c1ccc(C(=O)N[C@@H](CCC(=O)O)C(=O)O)cc1 [METHOTREXATE]												inhibition of growth at 4 µM [17]: 19%
Nc1cc(NCc2ccccc2)nc(N)n1	5.47	< 4.00	Not Active	24%	inactive	1.3						inhibition at 10 µM [18]: > 50%; inhibition at 10 µM [19]: 30%
O=C1CCCCCNCc2ccc(cc2)-c2ccc(cc2)CNCCCCCC(=O)N(Cc2ccccc2)CCCCCCCCN1Cc1ccccc1	5.80	4.72					> 85%	6.25	41%	inactive	1.2	
Cn1cnc2c(N)nc(CCc3ccccc3)nc21	5.31	4.92	Not Active	56%		1.7	> 85%					
4-(4-Methoxybenzylamino)2,6-diaminopyrimidine					inactive							growth inhibition (GI) [4]: 41%; Activity index [6]: 2.2
Cl.Fc1ccc(N(CCNCCCc2ccccc2)c2ccc(F)cc2)cc1	5.66	< 4.00					> 85%	5.61	46%	inactive	1.1	pIC50 [2]: < 4.00; Ratio Ki [8]: > 45
Oc1ccc(-c2ccc(-c3cc(O)cc(O)c3)c(-c3ccccc3)c2)cc1	< 4.00	5.24					> 85%					pIC50 [1]: < 4.00
NCCCCCCN1CC[C@H]2COc3ccccc3[C@H]21	5.80	< 4.00	Not Active	51%	inactive	1.3	> 85%					pIC50 [2]: < 4.00; Ratio Ki [8]: > 62.5
Nc1cc(OCc2ccccc2)nc(N)n1	6.22	< 4.00	Not Active	36%	inactive	1.9	> 85%					pIC50 [2]: < 4.00; Ratio Ki [8]: > 167; inhibition at 10 µM [18]: < 30%; inhibition at 10 µM [19]: < 30%; GI50 [15]: > 60 µM; CC50 [16]: > 60 µM
O=C1CCCCCNCc2ccc(cc2)Cc2ccc(cc2)CNCCCCCC(=O)N(Cc2ccccc2)CCCCCCCCN1Cc1ccccc1	5.57	4.83					> 85%	6.24	42%	inactive	1.1	
Nc1cc(NCc2ccc(F)cc2)nc(N)n1	5.96	< 4.00	Not Active	37%	inactive	1.8						inhibition at 10 µM [18]: > 50%; inhibition at 10 µM [19]: 30%
O=C1CCCCCNCc2ccc(cc2)CNCCCCCC(=O)N(Cc2ccccc2)CCCCCCCCN1Cc1ccccc1	5.77	< 4.00					> 85%	6.21	43%	inactive	1.4	pIC50 [2]: < 4.00
Nc1nc(NCc2ccccc2)cc(NCc2ccccc2)n1		< 4.00										Ki [1]: Not Active; inhibition at 10 µM [18]: > 50%
